Data set [1] relates to Mycobacterium tuberculosis. The experiment in a line: Antimycobacterial activity against rifampicin/isoniazid-susceptible Mycobacterium tuberculosis H37Rv ATCC 27294 by BACTEC 460 radiometric method. Type of data set: functional, organism-based. The essentials:
(§1)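 Radiometric BACTEC 460 growth test on H37Rv (ATCC 27294). Compounds reaching at least 90% inhibition at 6.25 were retested at the lower concentrations 3.125 and 1.0, with % inhibition recorded. […] Isoniazid served as the reference standard.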

Data set [2] deals with Mycobacterium tuberculosis. Nature of the data set: Antimycobacterial activity against rifampicin/isoniazid-susceptible Mycobacterium tuberculosis H37Rv ATCC 27294 at 6.25 ug/ml after 5 days by microplate alamar blue assay. Type of data set: functional. The settings on record: H37Rv ATCC 27294, 120 h. The essentials:
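M. tuberculosis H37Rv (ATCC 27294, rifampicin- and isoniazid-susceptible) screened by Microplate Alamar Blue Assay at a single concentration of 6.25; read-out is % growth inhibition. Compounds showing fluorescence were instead tested in the BACTEC 460 radiometric system.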
A general note: Resazurin is reduced to fluorescent resorufin, in cell work by metabolically active cells.

Data set [3] concerns Mycobacterium tuberculosis. Nature of the data set: Antimycobacterial activity against rifampicin/isoniazid-susceptible Mycobacterium tuberculosis H37Rv ATCC 27294 at 1 ug/ml by BACTEC 460 radiometric method. It is filed as functional. Summed up: as §1
Data set [4] concerns Vero. The experiment in a line: Cytotoxicity against african green monkey Vero cells up to 50 ug/ml. It is filed as cell-based. Particulars: chlorocebus sabaeus.
The subject of data set [5] is Mycobacterium tuberculosis. Nature of the data set: Antimycobacterial activity against rifampicin/isoniazid-susceptible Mycobacterium tuberculosis H37Rv ATCC 27294 at 3.125 ug/ml by BACTEC 460 radiometric method. Type of data set: functional. The essentials:
as §1

As to `COC(=O)[C@H](CCCCNC(=O)OCc1ccccc1)NC(=O)c1cc(C23CC4CC(CC(C4)C2)C3)c2ccccc2n1`, in data set [1], the midpoint of inhibition, the IC50, lay at 3.16 µM. Besides, the inhibition (in general, the percentage by which the read-out fell short of the control) at 6.25 µg/mL in data set [2] was found to be 78%.

Take `COC(=O)[C@H](Cc1ccccc1)NC(=O)c1cc(C23CC4CC(CC(C4)C2)C3)c2ccccc2n1`: in data set [1], the IC50 (in general, the concentration that inhibits the measured activity by half) was 8.91 µM. Besides, testing at 6.25 µg/mL in data set [2] gave an inhibition of 60%.

On to `N=C(N)NCCC[C@H](N)C(=O)NNC(=O)c1cc(C23CC4CC(CC(C4)C2)C3)c2ccccc2n1`, for which half-maximal inhibition in data set [1] (IC50) required 1.15 µM. This compound also returned an inhibition at 6.25 µg/mL in data set [2] of 92%.

`N=C(N)NCCC[C@H](NC(=O)c1cc(C23CC4CC(CC(C4)C2)C3)c2ccccc2n1)C(=O)NN`: the IC50 in data set [1] was 0.0214 µM. In addition, 1 µg/mL produced 99% inhibition in data set [3]. Besides, the Activity result in data set [4] is recorded as “Non-toxic”.

Take `NNC(=O)[C@H](Cc1ccccc1)NC(=O)c1cc(C23CC4CC(CC(C4)C2)C3)c2ccccc2n1`: inhibition in data set [1] was half-maximal at 13.5 µM (IC50). The compound also had an inhibition at 6.25 µg/mL in data set [2] of 50%.

In turn, `NNC(=O)[C@H](Cc1c[nH]c2ccccc12)NC(=O)c1cc(C23CC4CC(CC(C4)C2)C3)c2ccccc2n1` showed an IC50 in data set [1] of 8.32 µM. Besides, in data set [2], the inhibition at 6.25 µg/mL was found to be 60%.

In turn, `COC(=O)CNC(=O)c1cc(C23CC4CC(CC(C4)C2)C3)c2ccccc2n1` had a concentration for half-maximal inhibition (IC50) in data set [1] of 15.5 µM. Also, 6.25 µg/mL produced 52% inhibition in data set [2].

In turn, `COC(=O)[C@H](CCCNC(=O)OCc1ccccc1)NC(=O)c1cc(C23CC4CC(CC(C4)C2)C3)c2ccccc2n1` gave an IC50 in data set [1] of 5.89 µM. In data set [2], testing at 6.25 µg/mL gave an inhibition of 66%.

The compound `COC(=O)[C@H](Cc1ccc(OCc2ccccc2)cc1)NC(=O)c1cc(C23CC4CC(CC(C4)C2)C3)c2ccccc2n1` had a concentration for half-maximal inhibition (IC50) in data set [1] of 7.94 µM. In data set [2], this compound had an inhibition at 6.25 µg/mL of 58%.

The compound `CC(C)(C)OC(=O)N[C@@H](Cc1c[nH]c2ccccc12)C(=O)NNC(=O)c1cc(C23CC4CC(CC(C4)C2)C3)c2ccccc2n1` yielded an inhibition at 3.125 µg/mL in data set [5] of 99%. The compound also gave an IC50 in data set [1] of 0.0513 µM. Moreover, the Activity result in data set [4] is listed as “Non-toxic”.

`CC(C)(C)OC(=O)N[C@@H](Cc1c[nH]cn1)C(=O)NNC(=O)c1cc(C23CC4CC(CC(C4)C2)C3)c2ccccc2n1`: the inhibition at 3.125 µg/mL in data set [5] stood at 99%. For the same compound, the IC50 in data set [1] is 0.0562 µM. Further, the Activity entry in data set [4] is reported as “Non-toxic”.

`CC(C)C[C@H](NC(=O)c1cc(C23CC4CC(CC(C4)C2)C3)c2ccccc2n1)C(=O)NN` had a 50% inhibitory concentration (IC50) in data set [1] of 2.95 µM. This compound also returned an inhibition at 6.25 µg/mL in data set [2] of 83%.

Consider `CC[C@H](C)[C@H](NC(=O)c1cc(C23CC4CC(CC(C4)C2)C3)c2ccccc2n1)C(=O)NN`, for which, in data set [1], the 50% inhibitory concentration (IC50) is 6.17 µM. This compound gave an inhibition at 6.25 µg/mL in data set [2] of 70%.

In data set [5], `COC(=O)[C@H](CCCNC(=N)N)NC(=O)c1cc(C23CC4CC(CC(C4)C2)C3)c2ccccc2n1` returned an inhibition at 3.125 µg/mL of 99%. This compound also had an IC50 in data set [1] of 0.135 µM. Besides, the Activity entry in data set [4] is “Non-toxic”.

For the compound `COC(=O)[C@H](Cc1c[nH]cn1)NC(=O)c1cc(C23CC4CC(CC(C4)C2)C3)c2ccccc2n1`, the inhibition at 3.125 µg/mL in data set [5] is 99%. The same compound had an IC50 in data set [1] of 0.0692 µM. In addition, in data set [4], the Activity result was “Non-toxic”.

In data set [1], `NCCCC[C@H](NC(=O)c1cc(C23CC4CC(CC(C4)C2)C3)c2ccccc2n1)C(=O)NN` showed a half-inhibitory concentration (IC50) of 19.5 µM. In data set [2], 6.25 µg/mL produced 36% inhibition.

Compound `NCCCC[C@H](N)C(=O)NNC(=O)c1cc(C23CC4CC(CC(C4)C2)C3)c2ccccc2n1` gave an IC50 in data set [1] of 7.24 µM. 6.25 µg/mL produced 66% inhibition in data set [2].

`CC(C)(C)OC(=O)N[C@@H](CCCNC(=N)N)C(=O)NNC(=O)c1cc(C23CC4CC(CC(C4)C2)C3)c2ccccc2n1`: the inhibition at 3.125 µg/mL in data set [5] came out at 99%. The compound further gave an IC50 in data set [1] of 0.055 µM. Moreover, the Activity result in data set [4] is “Non-toxic”.

`COC(=O)[C@H](CCC(N)=O)NC(=O)c1cc(C23CC4CC(CC(C4)C2)C3)c2ccccc2n1` had an IC50 in data set [1] of 11.5 µM. In data set [2], testing at 6.25 µg/mL gave an inhibition of 55%.

`NNC(=O)[C@H](Cc1c[nH]cn1)NC(=O)c1cc(C23CC4CC(CC(C4)C2)C3)c2ccccc2n1`: the 50% inhibitory concentration (IC50) in data set [1] is 0.138 µM. For the same compound, the inhibition at 6.25 µg/mL in data set [2] came to 99%.

In turn, `NNC(=O)CNC(=O)c1cc(C23CC4CC(CC(C4)C2)C3)c2ccccc2n1` had a half-inhibitory concentration (IC50) in data set [1] of 7.08 µM. 6.25 µg/mL produced 70% inhibition in data set [2].

`NNC(=O)[C@H](CCC(N)=O)NC(=O)c1cc(C23CC4CC(CC(C4)C2)C3)c2ccccc2n1` showed an IC50 in data set [1] of 14.1 µM. Besides, at 6.25 µg/mL the inhibition in data set [2] was 50%.

Turning to `NCCC[C@H](NC(=O)c1cc(C23CC4CC(CC(C4)C2)C3)c2ccccc2n1)C(=O)NN`, in data set [1], the concentration for half-maximal inhibition (IC50) is 12.3 µM. Besides, the inhibition at 6.25 µg/mL in data set [2] came out at 48%.

Take `CC[C@H](C)[C@H](NC(=O)c1cc(C23CC4CC(CC(C4)C2)C3)c2ccccc2n1)C(=O)OC`: the IC50 in data set [1] was 1.62 µM. In data set [2], this compound registered an inhibition at 6.25 µg/mL of 90%.

On to `COC(=O)[C@H](Cc1c[nH]c2ccccc12)NC(=O)c1cc(C23CC4CC(CC(C4)C2)C3)c2ccccc2n1`, for which the IC50 in data set [1] is 4.17 µM. Besides, the inhibition at 6.25 µg/mL in data set [2] came to 75%.

In data set [1], `COC(=O)[C@H](CC(C)C)NC(=O)c1cc(C23CC4CC(CC(C4)C2)C3)c2ccccc2n1` had a half-inhibitory concentration (IC50) of 2.95 µM. The inhibition at 6.25 µg/mL in data set [2] turned out to be 83%.

Compound `C[C@H](NC(=O)c1cc(C23CC4CC(CC(C4)C2)C3)c2ccccc2n1)C(=O)NN` gave an IC50 in data set [1] of 3.55 µM. This compound also returned an inhibition at 6.25 µg/mL in data set [2] of 82%.

Regarding `COC(=O)[C@H](CCSC)NC(=O)c1cc(C23CC4CC(CC(C4)C2)C3)c2ccccc2n1`, in data set [1], the midpoint of inhibition, the IC50, lay at 2.29 µM. This compound also showed an inhibition at 6.25 µg/mL in data set [2] of 86%.

With `NNC(=O)[C@H](Cc1ccc(O)cc1)NC(=O)c1cc(C23CC4CC(CC(C4)C2)C3)c2ccccc2n1`, in data set [1], the 50% inhibitory concentration (IC50) was 16.6 µM. In data set [2], this compound returned an inhibition at 6.25 µg/mL of 44%.

`CSCC[C@H](NC(=O)c1cc(C23CC4CC(CC(C4)C2)C3)c2ccccc2n1)C(=O)NN` had an IC50 in data set [1] of 6.61 µM. For the same compound, the inhibition at 6.25 µg/mL in data set [2] was determined as 68%.

Regarding `COC(=O)[C@H](C)NC(=O)c1cc(C23CC4CC(CC(C4)C2)C3)c2ccccc2n1`, in data set [1], the half-maximal inhibitory concentration (IC50) is 5.89 µM. Also, the inhibition at 6.25 µg/mL in data set [2] amounted to 73%.

The values above are taken from ChEMBL document CHEMBL1158356, “Synthesis, anti-tuberculosis activity and 3D-QSAR study of amino acid conjugates of 4-(adamantan-1-yl) group containing quinolines” (Eur J Med Chem, 2009).
